Results taken from ChEMBL document CHEMBL4680186, “New azole antifungals with a fused triazinone scaffold” (Eur J Med Chem, 2020).
Active and inactive are the calls of the source. No cut-off for these calls is given here.

Legend:
Rhizopus arrhizus [1] = test: Antifungal activity against Rhizopus oryzae RHPOR2 assessed as reduction in microbial growth after 24 hrs by broth microdilution method; type: functional
Method in brief: (§1)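 CLSI M38 broth microdilution in RPMI 1640 buffered to pH 7.0 with MOPS. Drugs were diluted in DMSO then medium; final range 0.032-16 mg/L. Conidia or sporangiospores came from 7-day potato dextrose agar cultures; diluted (2×) inocula were 0.9×10^4–4.7×10^4 CFU/mL. Incubation at 35 °C, read at 48 h except Zygomycetes at 24 h. MIC read visually as lowest concentration preventing 100% growth; duplicate.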

Rhizopus arrhizus [2] = test: Antifungal activity against Rhizopus oryzae RHPOR1 assessed as reduction in microbial growth after 24 hrs by broth microdilution method; type: functional; method in brief: as §1
Fusarium sp. = test: Antifungal activity against Fusarium sp. assessed as reduction in microbial growth […] by broth microdilution method; type: functional
Mucor circinelloides = test: Antifungal activity against Mucor circinelloides MURI1 assessed as reduction in microbial growth after 24 hrs by broth microdilution method; type: functional; method in brief: as §1
Scedosporium apiospermum = test: Antifungal activity against Scedosporium apiospermum SCAP1 assessed as reduction in microbial growth […] by broth microdilution method; type: functional
Candida albicans [3] = test: Antifungal activity against Candida albicans DSY292 harboring Erg1l G464S/R467K/Y132 mutant infected in Swiss mouse assessed as survival at 15 mg/kg, po after 5 days; type: functional, organism-based; conditions: time 5.0 day
Method in brief: (§2)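 Swiss mice (~25 g) immunosuppressed with prednisolone 30 mg/kg s.c. one day before challenge; day 0 i.v. infection with C. albicans blastoconidia (5.10⁶ yeast/mL, 100 µL). Oral dosing 1 h post-infection, once daily for 5 days, 10 mg/kg (CAAL93) or 15 mg/kg (DSY292), vehicle 40% DMSO/25% Tween80/35% olive oil. Mice given 50% grapefruit juice ad libitum. Survival followed 14 days (log-rank Mantel-Cox).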

[4] = test system: Pichia kudriavzevii (Candida krusei); test: Antifungal activity against fluconazole-resistant Candida krusei CAKR7 assessed as reduction in microbial growth after 24 hrs by resazurin staining based spectrofluorometric method; conditions: CAKR7, 24 h
Candida albicans [5] = test: Inhibition of sterol biosynthesis in Candida albicans CAAL93 assessed as fecosterol level at 10 ng/ml after 18 hrs by GC-MS analysis relative to control; type: functional; parameters: scale not given: the % may be the effect or the level left
Method in brief: (§3)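 C. albicans CAAL93 blastospores were grown 18 h at 35 °C with stirring in 50 mL Sabouraud broth, with drug added before incubation. Cells were pelleted and saponified in ethanolic KOH at 80 °C for 60 min, and sterols extracted with hexane. Analysis by GC-MS (EI 70 eV, splitless injection at 250 °C, helium carrier); sterols identified by fragmentation pattern.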

Candida albicans [6] = test: Inhibition of sterol biosynthesis in Candida albicans CAAL93 assessed as lanosterol level at 10 ng/ml after 18 hrs by GC-MS analysis (reference value: 1.6%); type: functional; parameters: scale not given: the % may be the effect or the level left; method in brief: as §3
Candida albicans [7] = test: Antifungal activity against Candida albicans CAAL93 infected in Swiss mouse assessed as reduction in kidney fungal burden at 10 mg/kg, po after 14 days; type: functional, organism-based; conditions: time 14.0 day
Candida albicans [8] = test: Inhibition of sterol biosynthesis in Candida albicans CAAL93 assessed as zymosterol level at 10 ng/ml after 18 hrs by GC-MS analysis (reference value: 1.6%); type: functional; parameters: scale not given: the % may be the effect or the level left; method in brief: as §3
Candida albicans [9] = test: Inhibition of sterol biosynthesis in Candida albicans CAAL93 assessed as ergostadienol level at 10 ng/ml after 18 hrs by GC-MS analysis (reference value: 1.6%); type: functional; parameters: scale not given: the % may be the effect or the level left; method in brief: as §3
Candida albicans [10] = test: Inhibition of sterol biosynthesis in Candida albicans CAAL93 assessed as 14alpha-methylfecosterol level at 10 ng/ml after 18 hrs by GC-MS analysis relative to control; type: functional; parameters: scale not given: the % may be the effect or the level left; method in brief: as §3
Candida albicans [11] = test: Inhibition of sterol biosynthesis in Candida albicans CAAL93 assessed as episterol level at 10 ng/ml after 18 hrs by GC-MS analysis (reference value: 2%); type: functional; parameters: scale not given: the % may be the effect or the level left; method in brief: as §3
Candida albicans [12] = test: Inhibition of sterol biosynthesis in Candida albicans CAAL93 assessed as other sterols level at 10 ng/ml after 18 hrs by GC-MS analysis (Rvb < 1%); type: functional; parameters: scale not given: the % may be the effect or the level left; method in brief: as §3
Candida albicans [13] = test: Inhibition of sterol biosynthesis in Candida albicans CAAL93 assessed as ergosterol level at 10 ng/ml after 18 hrs by GC-MS analysis (reference value: 89.7%); type: functional; parameters: scale not given: the % may be the effect or the level left; method in brief: as §3
Candida albicans [14] = test: Inhibition of sterol biosynthesis in Candida albicans CAAL93 assessed as eburicol level at 10 ng/ml after 18 hrs by GC-MS analysis relative to control; type: functional; parameters: scale not given: the % may be the effect or the level left; method in brief: as §3
Candida albicans [15] = test: Antifungal activity against Candida albicans CAAL93 infected in Swiss mouse assessed as survival at 10 mg/kg, po after 14 days relative to control; type: functional; conditions: 336 h, time 14 day; method in brief: as §2
[16] = test system: Pichia kudriavzevii (Candida krusei); test: Antifungal activity against fluconazole-resistant Candida krusei CAKR8 assessed as reduction in microbial growth after 24 hrs by resazurin staining based spectrofluorometric method; conditions: CAKR8, 24 h
Aspergillus fumigatus [17] = test: Antifungal activity against Aspergillus fumigatus ASFU77 assessed as reduction in microbial growth after 48 hrs by resazurin staining based spectrofluorometric method; type: functional
Method in brief: (§4)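 A. fumigatus conidia counted by microscope and inoculated at 10^4 cells mL⁻¹ in RPMI 1640 with 0.165 M MOPS, 2% glucose and antibiotics. Drugs were dissolved in DMSO (fluconazole in water), then diluted in medium. Plates ran 48 h at 37 °C, then resazurin for 20 h, read by fluorescence at ex 550/em 590 nm. MIC is 80% growth inhibition by linear regression; triplicate, mean±SD.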

Aspergillus fumigatus [18] = test: Antifungal activity against Aspergillus fumigatus ASFU7 assessed as reduction in microbial growth after 48 hrs by resazurin staining based spectrofluorometric method; type: functional; method in brief: as §4
Aspergillus fumigatus [19] = test: Antifungal activity against Aspergillus fumigatus ASFU76 assessed as reduction in microbial growth after 48 hrs by resazurin staining based spectrofluorometric method; type: functional; method in brief: as §4
Nakaseomyces glabratus = test: Antifungal activity against fluconazole-sensitive Candida glabrata CAGL2 assessed as reduction in microbial growth after 24 hrs by resazurin staining based spectrofluorometric method; type: functional
Method in brief: (§5)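 Yeasts in RPMI 1640 with 0.165 M MOPS, 2% glucose and antibiotics, final 10³ cells mL⁻¹. Drugs in DMSO (fluconazole in water) were diluted in medium. Plates ran 24 h at 37 °C, then resazurin for 4 h, fluorescence ex 550/em 590 nm. MIC is 50% growth inhibition by linear regression; triplicate, mean±SD.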

Candida albicans [20] = test: Antifungal activity against fluconazole-resistant Candida albicans DSY292 harboring Erg1l G464S/R467K/Y132 mutant assessed as reduction in microbial growth after 24 hrs by resazurin staining based spectrofluorometric method; type: functional
Method in brief: (§6)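 Broth microdilution in RPMI 1640 with 0.165 M MOPS, 2% glucose and antibiotics; yeast inoculum at 10³ cells mL⁻¹ final. Compounds were dissolved in DMSO (fluconazole in water) and diluted in medium, then incubated 24 h at 37 °C. Viability was read by resazurin fluorescence (ex 550/em 590 nm) after 4 h. MIC was taken as 50% growth inhibition, by linear regression; triplicate experiments.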

Candida albicans [21] = test: Antifungal activity against fluconazole-susceptible Candida albicans CAAL93 assessed as reduction in microbial growth after 24 hrs by resazurin staining based spectrofluorometric method; type: functional; method in brief: as §5
Candida albicans [22] = test: Antifungal activity against fluconazole-resistant Candida albicans DSY735 over expression of CDR1/CDR2 assessed as reduction in microbial growth after 24 hrs by resazurin staining based spectrofluorometric method; type: functional; method in brief: as §6
Candida albicans [23] = test: Antifungal activity against Candida albicans DSY292 harboring Erg1l G464S/R467K/Y132 mutant infected in Swiss mouse assessed as survival at 15 mg/kg, po after 8 days; type: functional, organism-based; conditions: time 8.0 day; method in brief: as §2

SMILES | MIC (Rhizopus arrhizus [1]) [µg/mL] | MIC (Rhizopus arrhizus [2]) [µg/mL] | MIC (Fusarium sp.) [µg/mL] | MIC (Mucor circinelloides) [µg/mL] | MIC (Scedosporium apiospermum) [µg/mL] | MIC [4] [µg/mL] | MIC [16] [µg/mL] | MIC (Aspergillus fumigatus [17]) [µg/mL] | MIC (Aspergillus fumigatus [18]) [µg/mL] | also measured
CC[C@@H]([C@H](C)O)n1ncn(-c2ccc(N3CCN(c4ccc(OC[C@@H]5CO[C@@](Cn6cncn6)(c6ccc(F)cc6F)C5)cc4)CC3)cc2)c1=O [POSACONAZOLE] | 0.5 | 0.19 | > 8 | 0.19 | 1.25 | – | – | – | – | –
OC(Cn1cncn1)(Cn1cncn1)c1ccc(F)cc1F [FLUCONAZOLE] | – | – | – | – | – | > 3 | > 10 | – | – | Survival (Candida albicans [3]): inactive; Activity (Candida albicans [5]): 2.8%; Activity (Candida albicans [6]): 13.1%; Activity (Candida albicans [7]): Active; Activity (Candida albicans [8]): 2.8%; Activity (Candida albicans [9]): 3.2%; Activity (Candida albicans [10]): 2%; Activity (Candida albicans [11]): 8.8%; Activity (Candida albicans [12]): 7.3%; Activity (Candida albicans [13]): 57.8%; Activity (Candida albicans [14]): 2.2%; survival at 10 mg/kg (Candida albicans [15]): 100%
C[C@@H](n1ncc2cc(-c3ccc(C#N)cc3)cn2c1=O)[C@](O)(Cn1cncn1)c1ccc(F)cc1F | 0.25 | 0.125 | 10 | 0.75 | > 16 | 0.058 | 0.101 | > 100 | > 100 | MIC (Aspergillus fumigatus [19]): > 100 µg/mL
C[C@@H](n1ncc2cc(Br)cn2c1=O)[C@](O)(Cn1cncn1)c1ccc(F)cc1F | 8 | 4 | > 16 | 8 | 4 | 0.251 | 0.076 | 6.74 | 6.66 | MIC (Nakaseomyces glabratus): 0.014 µg/mL; MIC (Candida albicans [20]): 0.155 µg/mL; MIC (Candida albicans [21]): 0.002 µg/mL; MIC (Candida albicans [22]): 0.14 µg/mL
C[C@@H]1[C@H](O)[C@@H](C)/C=C/C=C/C=C/C=C/C=C/C=C/C=C/[C@H](O[C@@H]2O[C@H](C)[C@@H](O)[C@H](N)[C@@H]2O)C[C@@H]2O[C@](O)(C[C@@H](O)C[C@@H](O)[C@H](O)CC[C@@H](O)C[C@@H](O)CC(=O)O[C@H]1C)C[C@H](O)[C@H]2C(=O)O [AMPHOTERICIN B] | 0.5 | 0.19 | 12 | 0.19 | > 8 | – | – | – | – | –
C[C@@H](n1ncc2cc(-c3ccccc3)cn2c1=O)[C@](O)(Cn1cncn1)c1ccc(F)cc1F | – | – | – | – | – | 0.013 | 0.014 | – | – | –
CCC(C)n1ncn(-c2ccc(N3CCN(c4ccc(OCC5COC(Cn6cncn6)(c6ccc(Cl)cc6Cl)O5)cc4)CC3)cc2)c1=O (configuration not stated) [ITRACONAZOLE] | 1.12 | 0.19 | > 16 | 0.19 | 0.5 | – | – | > 100 | 0.5 | –
C[C@@H](n1ncc2cc(-c3ccc([N+](=O)[O-])cc3)cn2c1=O)[C@](O)(Cn1cncn1)c1ccc(F)cc1F | 0.25 | 0.0625 | 12 | 0.25 | > 16 | 0.066 | 0.039 | – | – | –
C[C@@H](n1ncc2cccn2c1=O)[C@](O)(Cn1cncn1)c1ccc(F)cc1F | 8 | 4 | > 16 | 16 | > 16 | 0.625 | 1.15 | – | – | –
C[C@@H](c1ncncc1F)[C@](O)(Cn1cncn1)c1ccc(F)cc1F [VORICONAZOLE] | 8 | – | 6 | > 8 | 0.5 | 0.817 | 0.24 | – | – | Survival (Candida albicans [23]): inactive
